Screening data (PubChem BioAssay)
NOD2-RIPK2 inh – blocks binding of human NOD2 to RIPK2 | AID 624267 | O43353 | CHO BLA complementation NOD2-RIPK2, CCF4 ratio | 0.38% of 360,000 active | inhibition, % at 4.98 µM; in the data active means inhibition above about 21%;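 further: 0% = vehicle only and 100% = reference blocker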
TLR9-MyD88 block – TLR9-MyD88 interaction inhibition; Q9NR96+Q99836; CHO BLA complementation TLR9-MyD88, CCF4 FRET ratio; inhibition, % at 4.98 µM; 0.21% of 340,000 active; AID 504734;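 active means inhibition above the mean over all tested compounds plus 3 SD, cut at about 21% in these data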;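 further: 0% = DMSO only wells and 100% = clavulanate BLA inhibitor control wells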
TLR4 MyD88 comp – TLR4-MyD88 interaction inhibition in cells. HeLa CL3-4 TLR4/MyD88 BLA complementation, FRET ratio. 0.18% of 200,000 active. O00206+Q99836. inhibition, % at 8.4 µM; in the data active means inhibition above about 25%;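 further: 0% = vehicle and 100% = reference inhibitor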
Target sequence (O00206 whole entry, looked up): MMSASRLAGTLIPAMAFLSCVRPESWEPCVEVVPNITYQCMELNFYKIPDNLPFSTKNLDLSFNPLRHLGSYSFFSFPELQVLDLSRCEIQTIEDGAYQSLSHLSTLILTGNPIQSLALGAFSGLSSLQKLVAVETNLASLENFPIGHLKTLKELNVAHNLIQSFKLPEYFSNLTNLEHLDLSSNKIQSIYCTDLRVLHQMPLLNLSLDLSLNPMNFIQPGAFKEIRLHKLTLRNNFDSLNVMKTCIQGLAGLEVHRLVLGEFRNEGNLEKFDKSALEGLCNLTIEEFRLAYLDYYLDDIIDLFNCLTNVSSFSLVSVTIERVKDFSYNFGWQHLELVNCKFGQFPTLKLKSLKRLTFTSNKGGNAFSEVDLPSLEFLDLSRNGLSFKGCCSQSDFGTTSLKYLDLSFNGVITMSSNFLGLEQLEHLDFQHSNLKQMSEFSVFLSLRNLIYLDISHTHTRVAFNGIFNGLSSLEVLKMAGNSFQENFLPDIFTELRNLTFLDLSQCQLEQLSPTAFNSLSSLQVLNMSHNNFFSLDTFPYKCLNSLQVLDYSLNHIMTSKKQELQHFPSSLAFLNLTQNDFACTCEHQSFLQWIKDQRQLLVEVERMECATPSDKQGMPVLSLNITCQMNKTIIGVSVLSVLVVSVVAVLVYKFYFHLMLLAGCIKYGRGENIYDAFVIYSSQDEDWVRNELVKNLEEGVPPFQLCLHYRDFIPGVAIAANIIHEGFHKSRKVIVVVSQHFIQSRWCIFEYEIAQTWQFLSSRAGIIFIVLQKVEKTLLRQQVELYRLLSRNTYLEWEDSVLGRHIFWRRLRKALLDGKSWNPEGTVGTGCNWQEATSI
Target sequence (Q99836 whole entry, looked up): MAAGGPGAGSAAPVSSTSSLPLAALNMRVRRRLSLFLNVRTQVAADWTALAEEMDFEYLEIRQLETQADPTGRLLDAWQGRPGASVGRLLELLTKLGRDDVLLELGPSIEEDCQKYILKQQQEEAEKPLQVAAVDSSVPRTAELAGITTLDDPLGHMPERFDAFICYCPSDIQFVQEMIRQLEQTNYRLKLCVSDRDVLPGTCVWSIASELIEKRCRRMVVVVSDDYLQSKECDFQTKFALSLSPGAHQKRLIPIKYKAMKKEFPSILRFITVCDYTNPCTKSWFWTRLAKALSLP
NTR1 ag – agonists of human neurotensin receptor NTR1; P30989; NTR1-U2OS beta-arrestin-GFP spot imaging, agonist mode; activation, % at 20 µM; 0.17% of 330,000 active; AID 493036;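 active means activation at or above 40% of the spot to cytoplasm intensity ratio, with at least 20 cells analyzed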;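 further: 0% = DMSO without peptide and 100% = 100 nM NTR1 peptide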
MC4R antag cAMP – blocks human MC4R cAMP signaling; AID 540295; MC4R-expressing cells, MTII-stimulated cAMP, LANCE TR-FRET; inhibition, % at 6.5 µM; 0.48% of 360,000 active; P32245;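 active means inhibition above its plate's cutoff, the mean of tested wells on that plate plus 3 SD, cut at about 29% in these data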;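 further: 0% = Melanotan II alone and 100% = Melanotan II plus saturating MCL0020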
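Material – human MC4R-expressing U2OS cells · Repeats – no replicates · Detection – TR-FRET with Eu-cAMP and labeled anti-cAMP, 671 nm · Times – compound 30 min, challenge 1 h, detection 1 h · Compound – single nominal compound dose of 6.5 µM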
MC4R ag barr – human MC4R agonism via beta-arrestin; activation, % at 8.9 µM; 0.98% of 360,000 active; U2OS MC4R beta-arrestin complementation, luminescence; percent of melanotan II response, DMSO zero; AID 540308;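 active means activation above a per-plate cutoff, the mean activation of sample wells on that plate plus 3 SD, cut at about 8% in these data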
cAMP nonselect – counter-screen for MC4R antagonists: nonselective cAMP signaling inhibitors; 26% of 1,600 active; shares compounds with MC4R antag cAMP; parental U2OS, forskolin cAMP, LANCE TR-FRET; inhibition, % at 6.5 µM; AID 602193;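 active means mean inhibition over triplicates above the low-control well mean plus 3 SD, set per campaign, cut at about 13% in these data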;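 further: signal is single emission at 671 nm which falls as cellular cAMP rises; 0% = forskolin-stimulated wells and 100% = buffer without forskolin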
MC4R cAMP antag – human MC4R cAMP antagonism confirmation; shares compounds with MC4R antag cAMP; MC4R-expressing cells, MTII-stimulated cAMP, TR-FRET; inhibition, % at 6.5 µM; 27% of 1,600 active; in the data active means inhibition above about 29%;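 further: 0% = agonist stimulated wells alone and 100% = agonist stimulated wells plus saturating reference antagonist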
* = called active by the depositor; / = no result given; + = active, no number. An excerpt weighted towards active compounds, which were near 1.9% of everything screened.

SMILES	NOD2-RIPK2 inh	TLR9-MyD88 block	TLR4 MyD88 comp	NTR1 ag	MC4R antag cAMP	MC4R ag barr	cAMP nonselect	MC4R cAMP antag
O=S(=O)(c1ccccc1)C1CON(Cc2ccccc2)C1c1ccccc1 (stereo not drawn)	-2	-8	-5	1	30*	2	2	-9
COc1ccc(C2CC(c3ccc4ccccc4c3)=NN2C(=O)CN2CCC(C(N)=O)CC2)cc1 (stereo not drawn)	4	2	-14	3	-2	-1	/	/
Cc1[nH]c2ccccc2c1/C=N/Nc1ccccn1	/	/	1	/	/	/	/	/
CCC(=O)Nc1ccc2c(c1)Cc1cc(NC(=O)CC)ccc1-2	-1	-3	/	0	3	-2	/	/
Cn1c(=O)c2c(-c3ccccc3)n(-n3cnnc3)cc2n(C)c1=O	-3	-2	10	6	29*	-2	2	10
O=C(COc1ccc(Cl)cc1Cl)NCCN1CCCC1	-3	4	/	/	9	-3	/	/
COc1cccc2[nH]c3c(N4CCCCC4)ncnc3c12	10	4	-1	4	3	0	/	/
CC(c1ccccc1C(O)(c1ccccc1)c1ccccc1)N(C)C (stereo not drawn)	-7	2	14	3	29*	4	-9	3
CS(=O)(=O)N(C(=O)NC(=O)NC12CC3CC(CC(C3)C1)C2)C1CCCCC1	3	5	-10	0	6	-2	/	/
CSc1nnc(N2C(=O)C(O)=C(C(=O)c3ccc(C)o3)C2c2ccc(C)cc2)s1 (stereo not drawn)	2	-6	/	1	+	-3	52*	88*
CCOC(=O)c1ccc(NC(=O)NCc2ccccc2OC)cc1	0	1	-9	-1	30*	-1	2	4
O=C(c1ccco1)N1CCN(c2ncnc3scc(-c4ccc(Cl)cc4)c23)CC1	8	-13	/	/	31*	4	-3	6
CCOc1ccc(Oc2ccc(Cl)cc2N)cc1	7	-4	3	1	6	-1	/	/
S=c1[nH]nc(-c2ccccc2)o1	-13	0	3	2	25	0	/	/
COc1ccc(CNC(=O)C2CCCN(c3nccc(C)n3)C2)cc1 (stereo not drawn)	-10	-1	-16	-2	-1	-1	/	/
O=C(COC(=O)CCN1C(=O)c2cccc([N+](=O)[O-])c2C1=O)NCc1ccccc1	0	-9	0	2	33*	-3	6	21
CCOc1ccc(CCNC(=O)c2cc(C)nc3ccccc23)cc1OCC	7	-6	/	1	-2	-2	/	/
COC(=O)COc1ccc(S(=O)(=O)Nc2ccccc2C(=O)OC)cc1	-1	-3	4	7	35*	-1	21*	35*
COc1ccccc1-c1n[nH]c(=S)o1	-8	5	-14	0	21	-2	/	/
Cc1ccc(C2C(C(=O)c3cc4ccccc4o3)=C(O)C(=O)N2c2cc(C)on2)cc1 (stereo not drawn)	-9	2	/	1	32*	-1	9	5
Cc1nn(C)c(C)c1CCC(=O)NC1CC(C)(C)Cc2c1cnn2-c1ccccc1 (stereo not drawn)	-8	-1	/	0	12	-2	/	/
CCOc1ccccc1C(=O)NC(C)CCc1ccccc1 (stereo not drawn)	1	/	/	1	4	2	/	/
COc1cc(C(=O)OCC(=O)NCCCc2ccccc2)ccc1OCC(C)C	0	4	/	-1	5	-4	/	/
CC1=C(C(=O)OCCc2ccccc2)C(c2ccsc2)NC(=O)N1C (stereo not drawn)	-6	-2	-9	-2	6	-2	/	/
CC(=O)Nc1cc(-c2ccc(C(=O)N3CCOCC3)cc2)cn2c(-c3ccc(C(C)=O)cc3)cnc12	5	/	/	/	8	3	/	/
SMILES	NOD2-RIPK2 inh	TLR9-MyD88 block	TLR4 MyD88 comp	NTR1 ag	MC4R antag cAMP	MC4R ag barr	cAMP nonselect	MC4R cAMP antag
Clc1ccc2c(SCC3CO3)c3ccccc3nc2c1 (stereo not drawn)	-15	-7	/	/	16	5	/	/
CC(=O)Nc1ccc(S(=O)(=O)NCC(=O)OCc2ccccc2)cc1	12	-3	-2	2	28	2	/	/
COCCNC(=O)c1ccccc1NC(=O)Nc1ccccc1	-9	0	8	0	31*	0	3	11
N#Cc1cccc(C(c2nnnn2CCc2ccccc2)N2CCN(C3CCCCC3)CC2)c1 (stereo not drawn)	-12	-5	11	1	29*	2	3	3
COc1ccc(CCNC(=O)c2ccccc2SC)cc1	-14	5	-11	0	-2	0	/	/
Cc1cc(N2CCN(C)CC2)nc(=S)[nH]1	5	-6	12	0	29*	-1	0	-4
CN[C@@H]1CC[C@H](c2ccc(Cl)c(Cl)c2)c2ccccc21	2	6	/	4	4	1	/	/
CC(=O)NS(=O)(=O)c1ccc(N=c2ssc3c2-c2cc(C)c(C)cc2NC3(C)C)cc1	7	-1	-2	8	31*	-2	3	16
Cc1cc(NC(=O)CSc2nc3ccccc3cc2C#N)no1	-7	-4	/	0	51*	0	7	0
CC(C)N1C(=O)S/C(=C/c2ccccc2OCc2ccc(C(=O)O)cc2)C1=O	-7	-7	0	0	31*	-1	-4	-4
O=C(Nc1ccc(Cl)cc1N1CCOCC1)C1CCCCC1	-1	-9	/	0	3	-2	/	/
O=C(NC1CCN(Cc2ccccc2)CC1)c1ccc(CS(=O)c2ccccc2Cl)o1 (stereo not drawn)	-4	-17	/	/	4	1	/	/
N#C/C(=C/c1ccc(-c2ccc(S(N)(=O)=O)cc2)o1)C(=O)Nc1ccccc1	17	14	-3	11	1	3	/	/
CCOc1cccc(C2/C(=C(/O)c3ccc4c(c3)CC(C)O4)C(=O)C(=O)N2CCN2CCOCC2)c1 (stereo not drawn)	-1	-7	/	1	38*	-1	0	-12
COc1cc(/C=N/Nc2nc(Nc3ccc(C)cc3)nc(-n3nc(C)cc3C)n2)cc(OC)c1OC	-5	-17	2	11	29*	4	7	30*
